Measurements taken from article PMC7341950 (Nature chemistry, 2019).
Peptide text beside a SMILES is read from it. * marks the point of attachment. Cbz = O=C(OCc1ccccc1)*

Test system: HeLa cells
Assay: Radiolabel pulse-chase of cellular protein breakdown
Assay type: cell-based, human
Conditions: 35S-Met/35S-Cys label, 4 hr chase
Summary of the method: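 Cellular proteins were metabolically labeled with ³⁵S-Met and ³⁵S-Cys, then chased in unlabeled ("cold") medium. During the chase, cells were left untreated or given DMSO, test compound, or the proteasome inhibitor MG132 as a reference. Compounds were tested at more than one concentration to follow degradation across doses. Bars show mean values.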

For CC(C)C[C@@H](C=O)NC(=O)[C@H](CC(C)C)NC(=O)[C@H](CC(C)C)NC(=O)OCc1ccccc1 [MG132] (Cbz-Leu-Leu-Leu-aldehyde), the cellular protein breakdown was “inhibit”.
